From PMC3953455 (Molecular pharmaceutics, 2013)

Assays:
human UGT1A1 [1] = molecular target: T1, human UGT1A1 (Homo sapiens, UniProt P22309); assay: Glucuronidation kinetics with expressed human UGT1A1 Supersomes; type: in vitro ADME
T1 sequence (P22309 26-533): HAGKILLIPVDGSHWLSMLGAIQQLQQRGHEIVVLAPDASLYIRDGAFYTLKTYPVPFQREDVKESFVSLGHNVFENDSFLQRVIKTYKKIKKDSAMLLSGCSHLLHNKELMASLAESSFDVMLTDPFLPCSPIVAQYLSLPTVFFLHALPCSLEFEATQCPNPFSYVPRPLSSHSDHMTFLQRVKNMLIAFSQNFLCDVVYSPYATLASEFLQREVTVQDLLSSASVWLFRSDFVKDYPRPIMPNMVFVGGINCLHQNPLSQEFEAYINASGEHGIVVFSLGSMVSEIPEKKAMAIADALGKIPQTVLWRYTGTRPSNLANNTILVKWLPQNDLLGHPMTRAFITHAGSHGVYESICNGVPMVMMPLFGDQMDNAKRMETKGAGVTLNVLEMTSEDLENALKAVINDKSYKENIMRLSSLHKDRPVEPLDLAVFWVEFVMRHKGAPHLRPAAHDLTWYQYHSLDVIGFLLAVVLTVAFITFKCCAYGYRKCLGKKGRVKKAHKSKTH
In short: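 Recombinant human UGT1A1 Supersomes (26.5~53.0 µg protein/mL final) with MgCl2 0.88 mM, saccharolactone 4.4 mM, alamethicin 0.022 mg/mL and UDPGA 3.5 mM (added last) in 50 mM potassium phosphate, pH 7.4. Test compound at 0–10 µM final. Incubated 37°C for 15~120 min, then stopped with acetonitrile/acetic acid. Glucuronide quantified by UPLC in triplicate. Rates were fitted to Michaelis-Menten, substrate-inhibition or Hill equations with 1/y weighting.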

human UGT1A1 [2] = molecular target: T1, human UGT1A1; assay: Mutual glucuronidation inhibition; type: biochemical; details: for Ki: mixed-type inhibition; for type of inhibition of UGT1A1-mediated glucuronidation: best fit by R2 and AIC, Lineweaver-Burk plots; for decrease of apparent Vmax of glucuronidation versus control: substrate glucuronidation in presence of increasing 3,7,4′THF, up to 5 μM; for Vmax: n=3
[3] = Ki (inhibition of 3,7,4′THF-3-O-G formation), substrate 3,7,4′THF, 3-O-glucuronidation
[4] = Ki (inhibition of 3,7,4′THF-7-O-G formation), substrate 3,7,4′THF, 7-O-glucuronidation
[5] = glucuronide formation in presence of 3,7,4′THF 0.313 μM
[6] = glucuronide formation in presence of 3,7,4′THF 0.625 μM
[7] = glucuronide formation in presence of 3,7,4′THF 1.25 μM
[8] = glucuronide formation in presence of 3,7,4′THF 5 μM
[9] = glucuronide formation, 3,7,4′THF 0 μM (absence of inhibitor)

SMILES	type of inhibition of UGT1A1-mediated glucuronidation (human UGT1A1 [2])	Ki (human UGT1A1 [2]; [3]) [µM]	Ki (human UGT1A1 [2]; [4]) [µM]	decrease of apparent Vmax of glucuronidation versus control (human UGT1A1 [2]) [times]	Vmax (human UGT1A1 [2]; [5]) [nmol/mg/min]	Vmax (human UGT1A1 [2]; [6]) [nmol/mg/min]	Vmax (human UGT1A1 [2]; [7]) [nmol/mg/min]	Vmax (human UGT1A1 [2]; [8]) [nmol/mg/min]	Vmax (human UGT1A1 [2]; [9]) [nmol/mg/min]	further results
O=c1c(O)c(-c2ccc(O)cc2)oc2cc(O)ccc12 [3,7,4′THF, 3,7,4′-trihydroxyflavone]	mixed-type inhibition									Ki of substrate inhibition (human UGT1A1 [1]; substrate inhibition pattern of 3,7,4′THF in the absence of three MHFs): approximately 1 μM; Ki (human UGT1A1 [2]; Ki (inhibition of glucuronidation of 3HF), substrate 3HF): 0.51 ± 0.15 µM; Ki (human UGT1A1 [2]; Ki (inhibition of glucuronidation of 7HF), substrate 7HF): 1.29 ± 0.33 µM
O=C(O)[C@H]1O[C@@H](Oc2ccc(-c3oc4cc(O)ccc4c(=O)c3O)cc2)[C@H](O)[C@@H](O)[C@@H]1O [3,7,4′THF-4′-O-G, 3,7,4′THF-4′-O-glucuronide]										detection of glucuronide in UGT1A1 reaction mixtures (human UGT1A1 [1]; 3,7,4′THF incubated with human UGT1A1): not detected
O=c1c(O)c(-c2ccccc2)oc2ccccc12 [3HF, 3-Hydroxyflavone]	mixed-type inhibitors	4.14 ± 1.24	9.04 ± 2.72	≤ 4.6						
O=C(O)[C@H]1O[C@@H](Oc2ccc(-c3cc(=O)c4ccccc4o3)cc2)[C@H](O)[C@@H](O)[C@@H]1O [4′HF-O-G, 4′HF-O-glucuronide]					0.63 ± 0.02	0.61 ± 0.02	0.58 ± 0.01	0.14 ± 0.01	0.68 ± 0.02	
O=c1cc(-c2ccc(O)cc2)oc2ccccc12 [4′HF, 4′-hydroxyflavone]	mixed-type inhibitors	3.66 ± 0.77	6.22 ± 1.74	≤ 5.0						
O=C(O)[C@H]1O[C@@H](Oc2ccc3c(=O)cc(-c4ccccc4)oc3c2)[C@H](O)[C@@H](O)[C@@H]1O [7HF-O-G, 7HF-O-glucuronide]					1.27 ± 0.03	1.16 ± 0.03	0.99 ± 0.07	0.59 ± 0.07	1.40 ± 0.05	
O=C(O)[C@H]1O[C@@H](Oc2c(-c3ccccc3)oc3ccccc3c2=O)[C@H](O)[C@@H](O)[C@@H]1O [3HF-O-G, 3HF-O-glucuronide]					1.63 ± 0.07	1.67 ± 0.03	2.05 ± 0.13	0.44 ± 0.16	2.00 ± 0.05	
O=c1cc(-c2ccccc2)oc2cc(O)ccc12 [7HF, 7-hydroxyflavone]	mixed-type inhibitors	1.77 ± 0.72	4.33 ± 1.6	≤ 2.4						
